The labels stand for the following.
B1: tRNA (parent)
chain: GUUCCGUUGGCGUAAUGGUAACGCGUCUCCCUCCUAAGGAGAAGACUGCGGGUUCGAGUCCCGUACGGAACG

Fewer inactive variants are shown than the library holds.

Variants of B1 are the subject of the series. The experiment in a line: yeast fitness relative to wild type (ratio to wild type); higher = fitter; tRNA-Arg(CCU), competitive growth, 37 C, YPD. Summed up: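 Variants of the tRNA-Arg(CCU) gene were chemically synthesised with a 3% per-site mutation rate across 69 sites and placed at the native genomic locus in Saccharomyces cerevisiae. Six parallel replicates of the pooled strains were competed in YPD at 37°C for 24 hours, and gene amplicons from the start and end populations were read by 100-nucleotide paired-end sequencing. Darwinian fitness relative to wild type was derived from changes in genotype frequencies. Genotypes required ≥ 100 starting reads, and estimates < 0.5 were set to 0.5.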
Turning to GUUCCGCUGGCGUAAUGAUAACGCGUCUCCCUCCAAAGGAGAUGACUGCGGGUCCGAGUCCCGUGCGGAACG [U7C G18A U35A A43U U54C A65G], the yeast fitness is at most 0.5. For GUUCUGUUGGCGUAAUGGUAACGCGUCUCCCUCCUAAGGAGAAGACUGCGGGUUCGAGUCCCGUACAGAACG [C5U G67A], the yeast fitness was 0.923. With GUUCCGUUGGCGUAAUGGUAACGCGUCUCCUUCCUAAGGAGAAGACUGCGGGUUCGAGUCCCGUACGGAGCG [C31U A70G], the yeast fitness was 1.1.

As for GUUCCGUUGGCGUAAUGGUAACGCGUCUCCCUCCUAAGAAGAAGACUGCGGGUUCGAGUCCCGUACGGACCG [G39A A70C], the yeast fitness is 1.04. In the case of GUUCCGUUGGCGUAAUGGUAACGCGCGUCCCUCCUAAGGAGAAGACUGCGGGUUCGAGUUCCGUACGGAACG [U26C C27G C60U] it was at most 0.5; in that of GUUCCGUUGGCGUAAUGGUAACGCGUCUCCCUACUAAGGAGAAGACUGCGGGUUCGAGUCCCGUACAGAACG [C33A G67A], 0.586.

GUUCAGUUGGGGUAAUGGUAACGCGUCUCCCUCCUAAGGAGAAGCCUGCGGGUUCGAGUCCCGUAGGCAACG [C5A C11G A45C C66G G68C]: the yeast fitness is at most 0.5. As for GUACCGUUGGCGUAAUGGUAAGGUGUCUCCCUCCUAAGAAGAAGACUGCGGGUUCGAGUCCCGUACGGAACG [U3A C22G C24U G39A], the yeast fitness is at most 0.5. As for GUUCCGUUGACGUAAUAGUAACGCGUCCCGCUCCUAAGGAGAAGCCUGUGGGUUCGAGUCCCGUACGGAACG [G10A G17A U28C C30G A45C C49U], the yeast fitness was at most 0.5. As to GUUCCGUUGGCGUAAUGGUAACGCGUCUCCCACCUAAGGAGAAGAUUGCGGGUUCGAGUCCCGUACGGAACG [U32A C46U], the yeast fitness was 0.623.

Regarding GUUACGUUGGCGUAAUCGUAACGCGUCUCCCUCCUAAGGAGAAGACUGCAAGUUCGAGUCCCGUACGGAACG [C4A G17C G50A G51A], the yeast fitness is at most 0.5.

Turning to GUUCCGUUGGCGUAAUGGUAACGAGUCUCCGUCUUAAGGAGAAGACUGCGGGUUCGAGUCCCGUACGAAACG [C24A C31G C34U G68A], the yeast fitness was at most 0.5. For GUACCGUUGGCGUAAUGGUAACGCGUCUGCCUCCUAAGGUCCAGACUGCGGGUUCGAGUCCCGUACGGAACG [U3A C29G A40U G41C A42C], the yeast fitness was at most 0.5. In the case of GUUCCGUUGGCGUAAUGGUAACGUGUCUCCCUCCUAAGGAGAAGAAUGCGGGUUCGAGUCCCGUACGGAACG [C24U C46A], the yeast fitness was 0.925. For GUUCUGUUGGCGUAAUGGUAACGCCUGUCCCUCCUAAGGAGAAGACUGCGGGUUCGAGUCCCGUACGGAACG [C5U G25C C27G], the yeast fitness is at most 0.5.

Turning to GUUCCGUUGGCGUAAUGGUAACGCGUCUCCCGCCUAAGGAGAAGACUGCGGGUUCGAGUCCCGUACUGAACG [U32G G67U], the yeast fitness worked out at 0.547. In the case of GUUCCGUUGGCGUAAUGGUAACGGGUCUCCCUCCUAAGGAGAAGAUUGCAGGUUCCAGUCCAGUAUGGAACG [C24G C46U G50A G56C C62A C66U], the yeast fitness was at most 0.5.

Regarding GUUCCAUUGGUGUAAUGGUAAUGCGUCUCCCUCCUAAGGAGAAGACUGCGGGUUCGAGUCCCGUACGGAACG [G6A C11U C22U], the yeast fitness is 0.566. For the variant GUUCCGUUGGCGUAAUGGUAACGCGUCUGCCUGCUAAGGAGCAGACUACGGGUUCGAGUCCCGUACGGAACG [C29G C33G A42C G48A], the yeast fitness was found to be 0.777. For the variant GUUCCGAUGGCGUAAUGGUAACGCGUCACCCUCCUAAGGAGAAGACUGCGGGUUCGAGUCCCGUACGGCACG [U7A U28A A69C], the yeast fitness is at most 0.5. For GUUCCGUCGGCGUAAUGGUAACGCGUCUCACUCCUAAGAAGAAGACAGCGGGUUCGAGUCCCCUACGGAACG [U8C C30A G39A U47A G63C], the yeast fitness is at most 0.5. Regarding GUUCCGUUGGCGUAAUGGUAACGCGUCUACUUCCUAAGGUGAAGACUGCGGGUUCGAGUCCCGUACGGAACG [C29A C31U A40U], the yeast fitness is at most 0.5. In the case of GUUCCGAUGGCGUAAUGGUAUCGCGUCUCCCUCCUAAGGAGAAGACUGCGGGUUCGAGUCCCGUCCGGAACG [U7A A21U A65C], the yeast fitness is 0.577.

For GUUCCGUUCGCGUAAUGGUAACGCGUCUCCCUCCUAAAGAGAAGACUGCGGGUUCGCGUCCCGUACGGAACG [G9C G38A A57C], the yeast fitness is at most 0.5. On to GUUCCGUUAGCGUAAUGGGAACGCGUCUCCCUCCUAAGGAGAAGACUGCGGGUUCGGGUCCCGUACGGAACG [G9A U19G A57G], for which the yeast fitness is 0.503.

As to GUUCCGUUGGCGUGAUGGUAACACGUGUCCCUCCUAAGGAGAAGACUGCGGGUUCGAGUCCCGUACGGAACG [A14G G23A C27G], the yeast fitness was at most 0.5. The result for GUUCCGUUGGCGUAAUGGUAACGCGUCUCCCUCCUAACGAGAAGACUGCGGGUUUGAGUCCCGUACGGAACG [G38C C55U] reads 0.545. Regarding GUUCCGUAGGCGUAAUGAUAACGCGUCUCGCACCGAAGGAGAAGACUGCGGGUUCGAGUCCCGUACAGAACG [U8A G18A C30G U32A U35G G67A], the yeast fitness is at most 0.5. The result for GUUCCAUUGGCGUAAUGGUAACGCGUCUCCCUACUAAGGAGCAGACUGCGGGUUCGAGUCCCGUACGGAACG [G6A C33A A42C] reads 0.578; that for GUUCCGUUGGGGUAAUGGUAACGCGUCUCCCUCCUGAGGAGAAGACUGCGGGUUCGAGUCCCGUACUGCACG [C11G A36G G67U A69C], at most 0.5; that for GAUCCGUUGGCGUAAUGGUAACGCGUCUCCGUCCUAAGGAGAAGACUGUGAGUUCGAGUCCCAUACGGAACG [U2A C31G C49U G51A G63A], at most 0.5. For the variant GUUCCAUUGGCGUACUGGUAAGGCGUCUCCCUUCUAAGGAGAAGACUGCGGGUUCGAGGCCGGUACGGAACG [G6A A15C C22G C33U U59G C62G], the yeast fitness amounted to 0.634. As for GUUCCGUUGGCGUAAUGGUAAUGCGUCUCCCUUCUAAGGAGAAGACUGCGGAUUCGAGUCCCGUAUGGAACG [C22U C33U G52A C66U], the yeast fitness is at most 0.5. In the case of GUUCCGUUGGCCUUAUGGUUACACGUCUCCCUCCUAAGGAGAAAACUGCGGGUUCGGGUCCCGUACGGAUCG [G12C A14U A20U G23A G44A A57G A70U], the yeast fitness was determined as 0.575. The result for GUUCUGUUGGCGUAAUGGUCACGCGUCUCCCUCCUAAGGAGAAGACUGCGGGUUCGAGUCCCGUACGGAACG [C5U A20C] reads 1.1; that for GUUCCGCUGGCGUAAUGGUAAGGACUCUCCCUCCUAAGGAGAAGACUGCGGGUUCGAGUCCCGUACGGAACG [U7C C22G C24A G25C], at most 0.5; that for GUUCCGUAGGCGUAAUGGUAACGCGUCUCCCUCCUAACGAGAAGACUGCGGGUUCGAGUCCCGUACGGAACG [U8A G38C], 0.647. In the case of GUUCCGUUGGCGUGUUGGUAACGCGUCUCCCUCCUAAGGAGAAGACUGCGGGUUCGAGUCUCGUACGGAACG [A14G A15U C61U] it was at most 0.5.

The record behind these values is the RNAGym collection of RNA variant scans (doi:10.1126/science.aae0568).
